Laboratory results from ChEMBL document CHEMBL1154778, “Synthesis and biological evaluation of C-5 methyl substituted 4-arylthio and 4-aryloxy-3-Iodopyridin-2(1H)-one type anti-HIV agents” (J Med Chem, 2009).

How the values were obtained:
[1] = test system: Human immunodeficiency virus 1; assay: Antiviral activity against HIV-1 LAI harboring wild type reverse transcriptase infected in human MT4 cells after 5 days by MTT assay; assay type: functional, organism-based; conditions: Human immunodeficiency virus 1, LAI, MT4, 120 h
Outline: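 MT4 cells were kept in RPMI 1640 with 10% fetal calf serum and antibiotics at 37 °C, 5% CO2. A range of compound concentrations was incubated with HIV-1 LAI at 200 CCID50/well and 30000 MT4 cells/well for 5 days at 37 °C. Cell viability was read by MTT, and IC50 was the concentration giving 50% infection versus the drug-free control.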

[2] = Selectivity index, ratio of CC50 for human MT4 cells to IC50 for HIV-1 LAI harboring wild type reverse transcriptase infected in human MT4 cells; assay type: functional
Outline: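 Cytotoxicity was measured in mock-infected MT4 cultures (30000 cells/well) given the same compound concentration range, run in parallel with the infected cultures for 5 days at 37 °C, 5% CO2, with MTT viability. CC50 was the concentration reducing viability by 50% versus the drug-free control. SI was CC50 divided by IC50 against HIV-1 LAI.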

[3] = test system: Human immunodeficiency virus 1; assay: Antiviral activity against HIV1 HXB2 harboring K103N mutant reverse transcriptase infected in human MT4 cells after 5 days by MTT assay; assay type: functional, organism-based; conditions: Human immunodeficiency virus 1, HXB2, MT4, 120 h
Outline: (§1)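 Mutant viruses were made by recombining the mutant PR-RT sequence into a PR-RT-deleted HIV-1 HXB2 proviral clone. MT4 cells were grown in RPMI 1640 with 10% FCS and antibiotics. Virus at 200 CCID50/well and 30000 cells/well were incubated with varied compound concentrations for 5 days at 37 °C, 5% CO2. MTT viability gave IC50, the concentration giving 50% infection versus the drug-free control.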

[4] = test system: Human immunodeficiency virus 1; assay: Antiviral activity against HIV1 HXB2 harboring Y181C mutant reverse transcriptase infected in human MT4 cells after 5 days by MTT assay; assay type: functional, organism-based; conditions: Human immunodeficiency virus 1, HXB2, MT4, 120 h; outline: as §1
[5] = test system: Human immunodeficiency virus 1; assay: Antiviral activity against HIV1 HXB2 harboring Y188L mutant reverse transcriptase infected in human MT4 cells after 5 days by MTT assay; assay type: functional, organism-based; conditions: Human immunodeficiency virus 1, HXB2, MT4, 120 h; outline: as §1

| SMILES | IC50 [1] [nM] | Ratio CC50/IC50 [2] | IC50 [3] [nM] | IC50 [4] [nM] | IC50 [5] [nM] |
| --- | --- | --- | --- | --- | --- |
| Cc1cc(C)cc(Oc2c(CSCc3ccccc3)c(C)[nH]c(=O)c2I)c1 | 6.3 | >15849 | 7.94 | 15.8 | 31.6 |
| Cc1cc(C)cc(Oc2c(-n3ccnc3C#N)c(C)[nH]c(=O)c2I)c1 | 6.3 | >15848 | 12.5 | 39.8 | 125 |
| Cc1cc(C)cc(Oc2c(COCc3cccs3)c(C)[nH]c(=O)c2I)c1 | 6.3 | >15849 | 6.3 | 31.6 | 50.1 |
| Cc1cc(C)cc(Oc2c(CSCc3nccs3)c(C)[nH]c(=O)c2I)c1 | 7.94 | >12589 | 25.1 | 39.8 | 2000 |
| Cc1cc(C)cc(Oc2c(CO)c(C)[nH]c(=O)c2I)c1 | 5 | >19953 | 158 | 158 | 3160 |
| Cc1cc(C)cc(Oc2c(COCc3ccc(F)cc3)c(C)[nH]c(=O)c2I)c1 | 7.94 | >12589 | 7.94 | 25.1 | 79.4 |
| Cc1cc(C)cc(Oc2c(CSCC(C)C)c(C)[nH]c(=O)c2I)c1 | 7.94 | >12589 | 25.1 | 50.1 | 794 |
| Cc1cc(C)cc(Oc2c(CN3CCOC(CC#N)C3)c(C)[nH]c(=O)c2I)c1 (stereo not given) | 6.3 | >15849 | 6.3 | 31.6 | 100 |
| Cc1cc(C)cc(Oc2c(CN3CCC(OC(N)=O)CC3)c(C)[nH]c(=O)c2I)c1 | 6.3 | 7943 | 1.99 | 25.1 | 50.1 |
| CCS(=O)(=O)Cc1c(C)[nH]c(=O)c(I)c1Oc1cc(C)cc(C)c1 | 7.94 | >12589 | 39.8 | 158 | 794 |
| Cc1cc(C)cc(Oc2c(COCc3ccccc3)c(C)[nH]c(=O)c2I)c1 | 7.94 | >12589 | 31.6 | 31.6 | 125 |
| Cc1cc(C)cc(Oc2c(COCc3ccsc3)c(C)[nH]c(=O)c2I)c1 | 5 | >19953 | 25.1 | 25.1 | 100 |
| Cc1cc(C)cc(Oc2c(CN3CCCC(C#N)C3)c(C)[nH]c(=O)c2I)c1 (stereo not given) | 3.98 | 19953 | 6.3 | 31.6 | 199 |
| Cc1cc(C)cc(Oc2c(CN3CCSCC3)c(C)[nH]c(=O)c2I)c1 | 6.3 | >15849 | 7.94 | 39.8 | 125 |
| Cc1cc(C)cc(Oc2c(COCC3CCCO3)c(C)[nH]c(=O)c2I)c1 (stereo not given) | 7.94 | >12589 | 31.6 | 39.8 | 501 |
| Cc1cc(C)cc(Oc2c(CSC3CCCC3)c(C)[nH]c(=O)c2I)c1 | 10 | >10000 | 31.6 | 100 | 630 |
| Cc1cc(C)cc(Oc2c(Cn3cncc3C)c(C)[nH]c(=O)c2I)c1 | 5.01 | >19952 | 10 | 31.6 | 125 |
| CCOC(=O)CC1CN(Cc2c(C)[nH]c(=O)c(I)c2Oc2cc(C)cc(C)c2)CCO1 (stereo not given) | 6.3 | >15849 | 1.99 | 25.1 | 50.1 |
| Cc1cc(C)cc(Oc2c(Cn3ccc(N)n3)c(C)[nH]c(=O)c2I)c1 | 7.9 | >12589 | 39.8 | 39.8 | 125 |
| Cc1cc(C)cc(Sc2c(Cn3cnc(-c4ccccc4)n3)c(C)[nH]c(=O)c2I)c1 | 6.3 | >15849 | 7.94 | 10 | 39.8 |
| Cc1cc(C)cc(Sc2c(CSc3nccs3)c(C)[nH]c(=O)c2I)c1 | 5.01 | 15849 | 7.94 | 199 | 3160 |
| Cc1cc(C)cc(Sc2c(CN(C)Cc3ccco3)c(C)[nH]c(=O)c2I)c1 | 6.3 | >15849 | 15.8 | 50.1 | 794 |
